Assay outcomes from PubChem BioAssay.
Only some compounds are listed: those with a hit (about 29% of all), similar ones and a draw of the others.
E coli WT exp: growth inhibitors of E. coli BW25113 wild type | AID 710 | growth inhibition, % at 100 µM | 0.15% of 98,000 active | OD600 absorbance;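 active = growth inhibition above about 50% at one test dose, limit read from the data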;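 note: growth measured after 20 h incubation at 37 °C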
CYP2C19 activ: cytochrome P450 2C19 (human) activation; P33261; recombinant CYP2C19, luciferin-H EGE luminescence; stronger effect = higher value; 0 = fully inhibited enzyme, 1 = untreated enzyme; activation factor at 5 µM; 96,000 tested, under 10 active;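 active = activation factor of at least 2 at 5 µM in the primary screen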;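 note: 0 = wells with 2.5 mM tranylcypromine and 1 = vehicle-only wells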
Target sequence (P33261 whole entry, looked up): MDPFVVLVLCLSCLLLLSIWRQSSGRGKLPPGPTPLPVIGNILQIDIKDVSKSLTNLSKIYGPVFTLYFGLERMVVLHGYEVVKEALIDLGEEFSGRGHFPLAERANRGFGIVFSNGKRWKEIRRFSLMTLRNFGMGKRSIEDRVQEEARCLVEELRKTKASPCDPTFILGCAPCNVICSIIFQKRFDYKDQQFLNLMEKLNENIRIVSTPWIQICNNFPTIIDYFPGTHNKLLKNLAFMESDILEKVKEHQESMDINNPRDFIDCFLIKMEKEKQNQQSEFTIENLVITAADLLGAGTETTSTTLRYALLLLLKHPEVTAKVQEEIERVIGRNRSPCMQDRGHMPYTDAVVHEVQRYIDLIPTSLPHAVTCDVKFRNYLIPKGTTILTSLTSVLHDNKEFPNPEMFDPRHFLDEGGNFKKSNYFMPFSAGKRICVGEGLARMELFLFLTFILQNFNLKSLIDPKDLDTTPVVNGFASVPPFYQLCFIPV
CYP2C19 inhib: human CYP2C19 inhibition; CYP2C19 Supersomes, luciferin-H EGE luminescence, 30 min; 21% of 96,000 active; AID 778; P33261; inhibition, % at 5 µM;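 active = CYP2C19 inhibition above a set limit at 5 µM in the primary screen, cut at about 50% in these data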;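 note: plate controls were negative control wells for no effect and 2.5 mM tranylcypromine positive control for full effect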
tolC growth inh: E. coli tolC mutant growth inhibition | E. coli BW25113 tolC mutant growth, OD615 | growth inhibition, % at 10 µM (by protocol) | 2.2% of 65,000 active | AID 573;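 active = growth inhibition at or above a cutoff equal to the mean over every tested compound plus 3 SD, cut at about 60% in these data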;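 note: growth measured after 20 h incubation at 37 °C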
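signal = optical density read at 615 nm | test system = E. coli ΔtolC::kan strain BW25113 | timing = 20 h compound exposure of bacteria at 37 °C | buffer or medium = LB medium plus 50 µg/mL kanamycin | compound dosing = 10 µM final, single dose | evaluation = % inhibition of E. coli growth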
CYP2C9 act: increases human cytochrome P450 2C9 activity; 1.4% of 96,000 active; P11712; activation factor at 5 µM; recombinant CYP2C9, luciferin-H conversion, luminescence; stronger effect = higher value; factor 1 = untreated enzyme, 0 = blocked;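 active = activation factor of 2 or more for CYP2C9 at a 5 µM dose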;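 note: 0 = sulfaphenazole-blocked wells and 1 = vehicle-only wells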
CYP2C9 inhib: inhibitors of human CYP2C9 | CYP2C9 Supersomes, luciferin-H conversion, luminescence | P11712 | 20% of 96,000 active | inhibition, % at 5 µM;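 active = blocking of liver enzyme CYP2C9 beyond about 50% at 5 µM, limit read from the data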
Numbers without * were called inactive.

How did NC(=O)c1ccc(C(F)(F)F)n(Cc2ccc(Cl)cc2)c1=O do in these assays?
E coli WT exp: -2; CYP2C19 activ: 0.5; CYP2C19 inhib: 51*; CYP2C9 act: 0.8; CYP2C9 inhib: 22

How did CCOc1ccc(NS(=O)(=O)c2ccc3c(c2)CCN3C(=O)C2CCC2)cc1 do in these assays?
E coli WT exp: 0; CYP2C19 activ: 1; CYP2C19 inhib: -4; CYP2C9 act: 0.9; CYP2C9 inhib: 8

How did Cc1ccccc1C(O)c1ccncc1 (stereo not drawn) do in these assays?
E coli WT exp: 3; CYP2C19 activ: 0.3; CYP2C19 inhib: 68*; CYP2C9 act: 0.3; CYP2C9 inhib: 74*

What do the screens show for `O=C1Nc2ccc(S(=O)(=O)N3CCCC3)c3ccc(S(=O)(=O)N4CCCC4)c1c23`?
E coli WT exp: -6; CYP2C19 activ: 1.1; CYP2C19 inhib: -7; tolC growth inh: -21; CYP2C9 act: 1.1; CYP2C9 inhib: -6

What do the screens show for `COc1cc(C(=O)N2CCN(c3cccc(C)c3C)CC2)cc(OC)c1OC`?
E coli WT exp: -7; tolC growth inh: 24

What do the screens show for `CCOC(=O)C1CCN(CC(O)COc2ccc(C(=O)CC)cc2)CC1` (stereo not drawn)?
E coli WT exp: 4; CYP2C19 activ: 1; CYP2C19 inhib: 4; tolC growth inh: -17; CYP2C9 act: 0.9; CYP2C9 inhib: 6

What do the screens show for `Cc1c(NC(=S)/C=C2\N(C)c3ccccc3C2(C)C)c(=O)n(-c2ccccc2)n1C`?
E coli WT exp: 6; CYP2C19 activ: 0.4; CYP2C19 inhib: 65*; CYP2C9 act: 1.9; CYP2C9 inhib: -93

What do the screens show for `O=C(CN1CCN(c2ccccc2)CC1)Nc1nccs1`?
E coli WT exp: 5; CYP2C19 activ: 0.3; CYP2C19 inhib: 70*; tolC growth inh: -4; CYP2C9 act: 0.1; CYP2C9 inhib: 90*

What do the screens show for `O=C1C(Cl)=C(N2CCN(Cc3ccccc3)CC2)C(=O)N1c1ccccc1`?
E coli WT exp: -9; CYP2C19 activ: 1.1; CYP2C19 inhib: -6; tolC growth inh: -5; CYP2C9 act: 0.9; CYP2C9 inhib: 6

How did O=C(c1ccc(C#Cc2ccccc2)o1)N1CCN(c2ccccn2)CC1 do in these assays?
E coli WT exp: -4; CYP2C19 activ: 0.8; CYP2C19 inhib: 15; tolC growth inh: 47; CYP2C9 act: 0.4; CYP2C9 inhib: 56*

What do the screens show for `COC(=O)CCN(C)CCC(=O)OC`?
E coli WT exp: -3; CYP2C19 activ: 1.1; CYP2C19 inhib: -8; tolC growth inh: -10; CYP2C9 act: 1; CYP2C9 inhib: -4

How did C=CCNC(=S)NNC(=O)C(CCC(C)C)CC(C)(C)O (stereo not drawn) do in these assays?
E coli WT exp: 7; CYP2C19 activ: 1.1; CYP2C19 inhib: -7; CYP2C9 act: 1.1; CYP2C9 inhib: -6

Results for COc1ccc(CNC(=O)Nc2ccc(C)cc2)cc1 ?
E coli WT exp: -5; CYP2C19 activ: 0.6; CYP2C19 inhib: 40; tolC growth inh: -2; CYP2C9 act: 1.2; CYP2C9 inhib: -15

Results for COc1ccc(NC(=O)CCNS(=O)(=O)c2ccc(Br)s2)cc1 ?
E coli WT exp: 6; CYP2C19 activ: 0.7; CYP2C19 inhib: 29; CYP2C9 act: 0.3; CYP2C9 inhib: 68*

Results for CS(=O)(=O)N(CC(=O)N1CCCCCC1)c1cccc(Br)c1 ?
E coli WT exp: -7; CYP2C19 activ: 0.2; CYP2C19 inhib: 77*; tolC growth inh: -11; CYP2C9 act: 0.6; CYP2C9 inhib: 41

Results for O=C(OCc1ccccc1Cl)c1cccnc1Cl ?
E coli WT exp: 3; CYP2C19 activ: 0.7; CYP2C19 inhib: 29; CYP2C9 act: 1.8; CYP2C9 inhib: -84

What do the screens show for `c1cncc(-c2nn3c(-c4ccncc4)nnc3s2)c1`?
tolC growth inh: -16

What do the screens show for `O=C(CCc1ccccc1)NC(=S)Nc1cc(C(F)(F)F)ccc1N1CCOCC1`?
E coli WT exp: -6; CYP2C19 activ: 0.1; CYP2C19 inhib: 88*; CYP2C9 act: 0.1; CYP2C9 inhib: 93*

How did CN(C(=O)c1cc2sccc2n1C)C1CCCCC1 do in these assays?
E coli WT exp: 6; CYP2C19 activ: 0.3; CYP2C19 inhib: 74*; tolC growth inh: 11; CYP2C9 act: 0.8; CYP2C9 inhib: 21

How did Cc1ccc(C(=O)NC(=S)Nc2cccc3c(C)cc(C)nc23)cc1 do in these assays?
E coli WT exp: 3; CYP2C19 activ: 0.9; CYP2C19 inhib: 9; CYP2C9 act: 0.9; CYP2C9 inhib: 10

What do the screens show for `COc1ccc(-c2nc(CCNS(=O)(=O)c3ccc4c(c3)OCCO4)cs2)cc1`?
E coli WT exp: -27; CYP2C19 activ: 0; CYP2C19 inhib: 98*; CYP2C9 act: 0.2; CYP2C9 inhib: 80*

How did COc1cccc(NS(=O)(=O)c2cc(C)ccc2OC)c1 do in these assays?
E coli WT exp: -11; CYP2C19 activ: 0.3; CYP2C19 inhib: 69*; tolC growth inh: -2; CYP2C9 act: 0.5; CYP2C9 inhib: 52*

How did O=C(NCc1cccs1)c1ccccc1 do in these assays?
E coli WT exp: 13; CYP2C19 activ: 0.8; CYP2C19 inhib: 22; CYP2C9 act: 0.9; CYP2C9 inhib: 5

What do the screens show for `O=C(COc1ccc(-n2cnnn2)cc1)NC(=O)NCc1ccccc1`?
E coli WT exp: 4; CYP2C19 activ: 0.8; CYP2C19 inhib: 17; tolC growth inh: 4; CYP2C9 act: 0.8; CYP2C9 inhib: 16

What do the screens show for `COc1cc(C)c(N)cc1C(C)C`?
E coli WT exp: 11; CYP2C19 activ: 0.1; CYP2C19 inhib: 88*; tolC growth inh: -3; CYP2C9 act: 0.4; CYP2C9 inhib: 57*

What do the screens show for `COC(=O)c1cc(Br)ccc1-c1ccc(/C=N/n2nnnc2N)o1`?
E coli WT exp: 2; CYP2C19 activ: 0.4; CYP2C19 inhib: 56*; tolC growth inh: 24; CYP2C9 act: 0.6; CYP2C9 inhib: 38

What do the screens show for `COc1ccc2[nH]c(=O)c(CN(CCO)S(=O)(=O)c3c(C)ccc4nsnc34)cc2c1`?
E coli WT exp: 8; CYP2C19 activ: 0.8; CYP2C19 inhib: 22; CYP2C9 act: 0.9; CYP2C9 inhib: 12

Results for Nn1c(SCC(=O)Nc2ccc3c(c2)OCO3)nnc1-c1ccncc1 ?
E coli WT exp: 5; CYP2C19 activ: 1; CYP2C19 inhib: -2; tolC growth inh: 1; CYP2C9 act: 0.8; CYP2C9 inhib: 22

Results for c1ccc(CN2CCN(c3nc(NCc4ccco4)c4ccccc4n3)CC2)cc1 ?
E coli WT exp: 0; CYP2C19 activ: 0.5; CYP2C19 inhib: 51*; CYP2C9 act: 0.3; CYP2C9 inhib: 66*
